# From PubChem BioAssay
# Hsp70 act = Hsp70 transcriptional activation, primary screen | 200,000 compounds, 0.04% hits | activation, % at 10 µM | HeLa Hsp70 promoter luciferase reporter, luminescence; scaled: vehicle 0, proteasome-inhibitor control 100%;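 active = activation above the mean across all tested compounds plus 3 SD, cutoff set per campaign, cut at about 5.5% in these data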
# Mdm2 ligase inh = blocks human Mdm2 ubiquitin ligase activity; 210,000 compounds, 0.11% hits; cell-based MDM2 ubiquitination luciferase reporter, 2 h; 0 = plate control, 100 = twice control, blank-subtracted; Q00987; signal enhancement, % at 5 µM;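 active = signal enhancement of 30% or more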;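 also: luminescence tracks abundance of the self-degrading MDM2-luciferase fusion protein; higher signal means inhibition of MDM2 E3 ligase activity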
# Target sequence (Q00987 whole entry, looked up, the tested form may be a part): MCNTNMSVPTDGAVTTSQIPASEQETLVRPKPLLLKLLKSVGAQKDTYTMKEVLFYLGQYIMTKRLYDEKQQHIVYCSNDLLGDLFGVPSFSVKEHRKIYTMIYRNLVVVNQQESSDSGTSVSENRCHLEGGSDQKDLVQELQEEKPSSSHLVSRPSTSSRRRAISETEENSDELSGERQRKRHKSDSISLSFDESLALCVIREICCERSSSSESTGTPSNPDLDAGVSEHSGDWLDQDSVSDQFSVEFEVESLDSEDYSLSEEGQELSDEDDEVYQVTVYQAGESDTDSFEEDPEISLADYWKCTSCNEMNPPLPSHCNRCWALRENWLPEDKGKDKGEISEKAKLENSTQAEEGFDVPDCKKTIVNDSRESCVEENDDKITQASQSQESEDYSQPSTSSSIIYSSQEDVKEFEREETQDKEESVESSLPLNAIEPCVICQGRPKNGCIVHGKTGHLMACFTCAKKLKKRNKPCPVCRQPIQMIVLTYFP
#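 Test system: stable mammalian line carrying autodegrading MDM2–luciferase fusion reporter; quantity: 2000 cells in each well; times: 4 h cell settling then 2 h compound exposure, 37 °C; detection: luminescence with SteadyLite reagent, 15 min at room temperature; evaluation: percent signal gain over controls, blank-subtracted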
# HSF-1 act = increases HSF-1 driven luciferase reporter signal; NIH3T3-HGL HSF-1 luciferase reporter, MG132, 8 h; 100% = twice DMSO control signal; activation, % at 9 µM; 300,000 compounds, 1.7% hits; AID 504408;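 active = mean replicate activation of at least 50% with a set share of replicates each reaching 50%; inconclusive = only one of those two conditions met; inactive = mean below 50% and too few replicates reaching it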
# HSV augment = increases HSV replication in cells; HSV replication augmentation in cells, fold increase; 220,000 compounds, 0.005% hits; maximum fold increase; in the data active = maximum fold increase above about 1.5; inconclusive = no clear call, values can overlap the other calls; tested in PC3 cells
# Rad51 HR inh = blocks human Rad51 in homologous recombination. Q06609. hRad51 DNA strand exchange, fluorescence dequenching. inhibition, % at 10 µM. 200,000 compounds, 0.085% hits;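 active = inhibition above 40% at the single screening dose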
#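 System: human Rad51 nucleoprotein filaments preassembled on unlabelled ssDNA. Reagent: labelled 47-mer dsDNA for strand exchange. Schedule: 30-min compound preincubation and 15-min exchange, both room temperature. Measured by: FRET fluorescence dequenching, excitation 485 nm, emission 520 nm. Read-out: Fluorescence-based percent inhibition, control- and blank-normalised. Benchmarks: plate controls and plate blanks.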
# HSF1 inh = HSF1 inhibition; 300,000 compounds, 0.77% hits; AID 2098; activity change, negative = inhibition, % at 7.5 µM (by protocol); NIH3T3-HGL HSE-luciferase, MG132-induced, luminescence 8 h; active compounds read low;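 active = more than half of replicate wells show activity change below -50%, luminescence cut by over half; inconclusive = some wells, but at most half, below -50%; inactive = no replicate well below -50%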;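 also: luciferase reports HSF-1 transcriptional activity via heat shock element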
# A number is an active result; . = inactive; ? = inconclusive; / = no result shown. Shown are actives, neighbours in structure and some others; about 2.6% of the full set was active somewhere.
SMILES,Hsp70 act,Mdm2 ligase inh,HSF-1 act,HSV augment,Rad51 HR inh,HSF1 inh
O=Nc1c(-c2ccccc2)[nH]n(-c2ccccc2)c1=O,/,/,98,/,/,.
Cn1cccc1/C=C(/C#N)c1ccc(F)cc1,.,.,.,.,.,.
O=C(NC1C(=O)NNC1c1ccccc1)c1ccccc1 (configuration not stated),.,.,167.8,.,.,.
O=C(Nc1ccccc1C(=O)Nc1ccccc1)c1ccccc1F,/,/,.,/,/,.
Cc1csc2nc(CSc3nc4ccccc4o3)c(Br)n12,.,.,110,.,.,.
CC(=O)c1c(C)oc2c1cc(O)c1ccccc12,/,.,.,.,.,.
CC(/C=N\NC(=O)CN1CCN(S(=O)(=O)c2ccc(C)cc2)CC1)=C\c1ccccc1,.,.,.,.,.,.
CCOc1ccc(NC(=O)CC2C(=O)N(c3cccc(OC)c3)C(=O)N2C(C)C)cc1 (configuration not stated),.,.,.,.,.,.
Cc1cccc(C)c1NC(=O)c1nc(S(=O)(=O)Cc2ccccc2)ncc1Cl,/,/,596.2,/,/,.
O=C(CSc1ccc(Cl)cc1)N1CCN(c2c(Cl)cccc2[N+](=O)[O-])CC1,.,.,69.6,.,.,.
Cc1ccc2nc(SCC(=O)Nc3ccc(F)cc3F)nc(=O)n2c1,/,/,.,/,/,.
Cc1cccc(C)c1N1CCN(S(=O)(=O)c2ccc(F)cc2)CC1,.,.,55.3,.,.,.
O=C(Nc1ccc(C#Cc2ccccc2)cc1)C1CC1,.,.,82.4,.,.,.
C=CCNc1nc2c(c(=O)[nH]c(=O)n2C)n1CCCc1ccccc1,/,/,.,/,/,.
CCOC(=O)Cc1cc(=O)c2cc(C)ccc2[nH]1,/,/,.,.,/,-67.8
COc1ccc(NC(=O)C2CC(=O)NC(Nc3cccc(C)c3)=N2)cc1 (configuration not stated),.,.,87,.,.,.
CNC(=S)N(CCc1c(C)[nH]c2ccc(F)cc12)Cc1cccnc1,/,/,.,/,/,-85.8
COc1ccc(Cl)cc1NC(=O)c1nnn(CC(=O)Nc2ccc3c(c2)OCO3)c1N,/,/,.,/,/,.
CCOc1ccc(OCCC(=O)OCC(=O)N2CCN(S(=O)(=O)c3ccc(Cl)cc3)CC2)cc1,/,/,86.9,/,/,.
O=C(O)c1cc(-c2cccc3ccccc23)nc2ccccc12,/,/,.,/,/,-88
Cc1ccc(C(=O)/C=C/Nc2ccccn2)cc1,.,/,.,.,.,-62
COc1ccccc1NC(=O)CN1CCCCCC1,/,/,.,/,/,.
CC(=O)Nc1ccc(C(=O)OCC(=O)c2ccc(C)c([N+](=O)[O-])c2)cc1,.,.,58.3,.,/,.
CCn1c(O)c(C2=c3ccccc3=NC2=O)c2cc(Br)ccc21,.,.,208.7,.,.,.
CCOc1ccc(N2CC(C(=O)Nc3nnc(C4CCCCC4)s3)CC2=O)cc1 (configuration not stated),/,/,.,/,/,.
SMILES,Hsp70 act,Mdm2 ligase inh,HSF-1 act,HSV augment,Rad51 HR inh,HSF1 inh
COc1ccc(NC2CCCN(C(=O)CCCn3cncn3)C2)cc1OC (configuration not stated),/,/,.,/,/,.
Cc1cc(=O)[nH]c2c1cnn2C(C)c1ccccc1 (configuration not stated),/,/,.,/,/,.
COc1ccc(S(=O)(=O)N(C)C)cc1NC(=O)CCNC(=O)c1ccco1,/,/,.,/,/,.
Cc1ccc(SCCNC(=O)CN(c2ccc3c(c2)OCO3)S(C)(=O)=O)cc1,.,.,.,.,.,.
Clc1ccc(-n2nnnc2Sc2ncnc3sccc23)cc1,.,/,128.9,.,.,.
CS(=O)(=O)N(CC(=O)NCCSC1CCCCC1)c1ccc2c(c1)OCO2,.,.,.,.,.,-67.3
CC1CCN(C2=NC(=O)/C(=C/c3ccccc3F)S2)CC1,/,/,.,/,/,-68.5
COC(=O)c1ccc(S(=O)(=O)c2ccc(Cl)cc2)c(N)c1,/,/,.,/,/,.
CCOc1ccc2sc(NS(=O)(=O)c3ccc(OC)c(OC)c3)nc2c1,.,.,64.4,.,.,.
COc1ccc(-c2cn(Cc3ccc(C)cc3)nn2)cc1,/,/,.,/,/,.
CCCCn1c(=O)[nH]c(=O)c2c1nc(Cn1ncc(Cl)c(Cl)c1=O)n2CCC,/,/,.,/,/,-93.0
Cc1cc(SCC(=O)Nc2cccc(S(=O)(=O)NC3=NCCCCC3)c2)c(C)cc1Br,.,.,.,.,/,.
Cc1ccc(/C=C/C(=O)c2ccccc2O)cc1,/,.,.,.,.,.
CCC(C)NS(=O)(=O)c1cc2c3c(c1)CCN3C(=O)CC2 (configuration not stated),/,/,.,/,/,.
c1ccc(-c2nnc(-c3c[nH]c4ccccc34)nc2-c2ccccc2)cc1,.,.,.,.,.,.
COc1ccc(C(=O)NC(=S)Nc2ccc(CN3CCCCC3)cc2)cc1Cl,.,.,58.7,.,.,.
O=[N+]([O-])c1ccc(O)c(-c2cc(C(F)(F)F)nc(-c3ccccc3)n2)c1,/,/,.,/,/,.
COC(=O)c1ccc(CNC(=O)COC(=O)Cc2ccsc2)cc1,.,.,/,.,.,/
CCOC(=O)N1CCN(C(=O)CSCC(=O)N=c2sc3ccccc3n2C)CC1,.,.,.,.,105,.
O=C(Nc1ccc(-c2csnn2)cc1)C1CC1,/,82.8,.,.,.,.
COc1ccc(C)cc1NC(=O)c1ccc(S(=O)(=O)N2CCCCC2)cc1,/,/,.,/,/,.
O=C(Nc1ccc2c(c1)OCCO2)c1coc2ccccc2c1=O,.,.,.,.,.,-51.6
O=C(CCc1c[nH]c2ccccc12)NCC(=O)Nc1ccc(F)c(F)c1F,.,.,.,.,.,.
COc1ccc(-c2nn(-c3ccccc3)cc2C(=O)OCC(=O)c2ccc(C)c([N+](=O)[O-])c2)cc1,.,.,.,.,/,.
Cc1ccc(O)c(NC(=O)CSc2n[nH]c(C)c2[N+](=O)[O-])c1,.,.,73,.,.,.
SMILES,Hsp70 act,Mdm2 ligase inh,HSF-1 act,HSV augment,Rad51 HR inh,HSF1 inh
N#CC(CC(=O)c1ccc(F)cc1)c1ccc2c(c1)OCO2 (configuration not stated),/,/,.,/,/,.
Cc1cccc2nc(CSc3ccc(Cl)cc3)cn12,.,/,.,.,/,.
Fc1ccc2[nH]c3c(NCc4ccccc4)ncnc3c2c1,/,/,.,/,/,.
CC1CCN(c2ncnc3c2cnn3-c2ccccc2)CC1,.,.,57,.,.,.
O=C(c1cc(Cl)nc2ccccc12)N(Cc1nnc(-c2ccccc2Cl)o1)C1CC1,/,/,.,/,/,.
O=C(NNc1cccc(Cl)n1)Nc1ccc(Cl)cc1,.,.,77.3,.,.,.
CCN1CCN(C(=O)c2nn(C)c3c2CS(=O)(=O)c2ccccc2-3)CC1,/,/,.,/,/,.
